Columns and labels:
[1] = target: Mitogen-activated protein kinase kinase kinase 6 (Homo sapiens) (UniProt O95382); assay: Binding affinity to wild-type human partial length ASK2 (M278 to R972 residues) expressed in mammalian expression system assessed as residual binding level at 1 uM by Kinomescan method relative to control
How it was run: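 Single-concentration KINOMEscan (DiscoverX) binding screen at 1 μM against a panel of 468 purified kinases and mutants. The read-out is binding relative to control.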

[2] = target: Cyclin-dependent kinase 19 (Homo sapiens) (UniProt Q9BWU1); assay: Binding affinity to wild-type human partial length CDK11 (M1 to N360 residues) expressed in bacterial expression system assessed as residual binding level at 1 uM by Kinomescan method relative to control
How it was run: (§1)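 Kinome-wide competition binding screen against a panel of 468 purified kinases/mutants, with the test compound at a single concentration of 1 μM. Read-out is the relative binding activity of each kinase in the presence of compound.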

[3] = target: Tyrosine-protein kinase Mer (Homo sapiens) (UniProt Q12866); assay: Binding affinity to wild-type human partial length MERTK (R557 to L884 residues) expressed in bacterial expression system assessed as residual binding level at 1 uM by Kinomescan method relative to control
[4] = target: Dual specificity tyrosine-phosphorylation-regulated kinase 2 (Homo sapiens) (UniProt Q92630); assay: Binding affinity to wild-type human full length DYRK2 (M1 to S528 residues) expressed in mammalian expression system assessed as residual binding level at 1 uM by Kinomescan method relative to control
How it was run: (§2)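 Single-concentration (1 μM) competition-binding screen run by KINOMEscan against a panel of 468 purified kinases and mutants. The read-out is the relative binding activity of the test compound to each kinase.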

[5] = target: Serine/threonine-protein kinase Nek11 (Homo sapiens) (UniProt Q8NG66); assay: Binding affinity to wild-type human partial length NEK11 (M1 to E313 residues) expressed in mammalian expression system assessed as residual binding level at 1 uM by Kinomescan method relative to control
[6] = target: Serine/threonine-protein kinase BRSK2 (Homo sapiens) (UniProt Q8IWQ3); assay: Binding affinity to wild-type human full length BRSK2 (M1 to L674 residues) expressed in bacterial expression system assessed as residual binding level at 1 uM by Kinomescan method relative to control; how it was run: as §2
[7] = target: Ephrin type-A receptor 2 (Homo sapiens) (UniProt P29317); assay: Binding affinity to wild-type human partial length EPHA2 (T593 to V891 residues) expressed in bacterial expression system assessed as residual binding level at 1 uM by Kinomescan method relative to control
[8] = target: Mitogen-activated protein kinase 15 (Homo sapiens) (UniProt Q8TD08); assay: Binding affinity to wild-type human partial length ERK8 (M1 to P437 residues) expressed in bacterial expression system assessed as residual binding level at 1 uM by Kinomescan method relative to control
[9] = target: Cyclin-dependent kinase 7 (Homo sapiens) (UniProt P50613); assay: Binding affinity to wild-type human full length CDK7 (M1 to L344 residues) expressed in mammalian expression system assessed as residual binding level at 1 uM by Kinomescan method relative to control
How it was run: (§3)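 KINOMEscan competition binding against 468 purified kinases/mutants, test compound at 1 µM; residual binding relative to control.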

[10] = target: Myosin light chain kinase family member 4 (Homo sapiens) (UniProt Q86YV6); assay: Binding affinity to wild-type human partial length MYLK4 (V79 to S380 residues) expressed in bacterial expression system assessed as residual binding level at 1 uM by Kinomescan method relative to control
[11] = target: Serine/threonine-protein kinase 38-like (Homo sapiens) (UniProt Q9Y2H1); assay: Binding affinity to wild-type human partial length NDR2 (N34 to E447 residues) expressed in bacterial expression system assessed as residual binding level at 1 uM by Kinomescan method relative to control; how it was run: as §1
[12] = target: Tyrosine-protein kinase Fes/Fps (Homo sapiens) (UniProt P07332); assay: Binding affinity to wild-type human partial length FES (I527 to R822 residues) expressed in bacterial expression system assessed as residual binding level at 1 uM by Kinomescan method relative to control
[13] = target: Serine/threonine-protein kinase DCLK3 (Homo sapiens) (UniProt Q9C098); assay: Binding affinity to wild-type human partial length DCAMKL3 (E140 to V628 residues) expressed in bacterial expression system assessed as residual binding level at 1 uM by Kinomescan method relative to control; how it was run: as §1
[14] = target: Serine/threonine-protein kinase Chk2 (Homo sapiens) (UniProt O96017); assay: Binding affinity to wild-type human partial length CHEK2 (S253 to E574 residues) expressed in bacterial expression system assessed as residual binding level at 1 uM by Kinomescan method relative to control
[15] = target: Non-receptor tyrosine-protein kinase TNK1 (Homo sapiens) (UniProt Q13470); assay: Binding affinity to wild-type human full length TNK1 (M1 to P661 residues) expressed in bacterial expression system assessed as residual binding level at 1 uM by Kinomescan method relative to control; how it was run: as §3
[16] = target: Cyclin-dependent kinase 8 (Homo sapiens) (UniProt P49336); assay: Binding affinity to wild-type human partial length CDK8 (M1 to T360 residues) expressed in bacterial expression system assessed as residual binding level at 1 uM by Kinomescan method relative to control
[17] = target: MAP/microtubule affinity-regulating kinase 4 (Homo sapiens) (UniProt Q96L34); assay: Binding affinity to wild-type human partial length MARK4 (K29 to G340 residues) expressed in bacterial expression system assessed as residual binding level at 1 uM by Kinomescan method relative to control
[18] = test system: Phosphatidylinositol 4,5-bisphosphate 3-kinase catalytic subunit alpha isoform (Homo sapiens), P42336 [E542K]; assay: Binding affinity to human partial length PIK3CA E542K mutant (R108 to N1068 residues) expressed in mammalian expression system assessed as residual binding level at 1 uM by Kinomescan method relative to control
How it was run: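 Kinome-wide single-concentration binding screen (KINOMEscan) at 1 μM against a panel of 468 purified kinases and mutants. Read-out is relative binding of each kinase compared with control. Selectivity across the panel was summarised as an S(10) score.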

[19] = target: Platelet-derived growth factor receptor beta (Homo sapiens, UniProt P09619); assay: Binding affinity to wild-type human partial length PDGFRbeta (V582 to Y1009 residues) expressed in bacterial expression system assessed as residual binding level at 1 uM by Kinomescan method relative to control
How it was run: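 KINOMEscan competition binding against a panel of 468 purified kinases/mutants, compound tested at 1 μM; readout is relative binding activity versus control.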

[20] = target: LIM domain kinase 2 (Homo sapiens) (UniProt P53671); assay: Binding affinity to wild-type human full length LIMK2 (M1 to P638 residues) expressed in bacterial expression system assessed as residual binding level at 1 uM by Kinomescan method relative to control; how it was run: as §2
[21] = target: Calcium/calmodulin-dependent protein kinase type 1B (Homo sapiens) (UniProt Q6P2M8); assay: Binding affinity to wild-type human partial length CAMK1B (W9 to A311 residues) expressed in mammalian expression system assessed as residual binding level at 1 uM by Kinomescan method relative to control

Sequence of Mitogen-activated protein kinase kinase kinase 6 (Homo sapiens) (O95382 whole entry, the tested form may be a part): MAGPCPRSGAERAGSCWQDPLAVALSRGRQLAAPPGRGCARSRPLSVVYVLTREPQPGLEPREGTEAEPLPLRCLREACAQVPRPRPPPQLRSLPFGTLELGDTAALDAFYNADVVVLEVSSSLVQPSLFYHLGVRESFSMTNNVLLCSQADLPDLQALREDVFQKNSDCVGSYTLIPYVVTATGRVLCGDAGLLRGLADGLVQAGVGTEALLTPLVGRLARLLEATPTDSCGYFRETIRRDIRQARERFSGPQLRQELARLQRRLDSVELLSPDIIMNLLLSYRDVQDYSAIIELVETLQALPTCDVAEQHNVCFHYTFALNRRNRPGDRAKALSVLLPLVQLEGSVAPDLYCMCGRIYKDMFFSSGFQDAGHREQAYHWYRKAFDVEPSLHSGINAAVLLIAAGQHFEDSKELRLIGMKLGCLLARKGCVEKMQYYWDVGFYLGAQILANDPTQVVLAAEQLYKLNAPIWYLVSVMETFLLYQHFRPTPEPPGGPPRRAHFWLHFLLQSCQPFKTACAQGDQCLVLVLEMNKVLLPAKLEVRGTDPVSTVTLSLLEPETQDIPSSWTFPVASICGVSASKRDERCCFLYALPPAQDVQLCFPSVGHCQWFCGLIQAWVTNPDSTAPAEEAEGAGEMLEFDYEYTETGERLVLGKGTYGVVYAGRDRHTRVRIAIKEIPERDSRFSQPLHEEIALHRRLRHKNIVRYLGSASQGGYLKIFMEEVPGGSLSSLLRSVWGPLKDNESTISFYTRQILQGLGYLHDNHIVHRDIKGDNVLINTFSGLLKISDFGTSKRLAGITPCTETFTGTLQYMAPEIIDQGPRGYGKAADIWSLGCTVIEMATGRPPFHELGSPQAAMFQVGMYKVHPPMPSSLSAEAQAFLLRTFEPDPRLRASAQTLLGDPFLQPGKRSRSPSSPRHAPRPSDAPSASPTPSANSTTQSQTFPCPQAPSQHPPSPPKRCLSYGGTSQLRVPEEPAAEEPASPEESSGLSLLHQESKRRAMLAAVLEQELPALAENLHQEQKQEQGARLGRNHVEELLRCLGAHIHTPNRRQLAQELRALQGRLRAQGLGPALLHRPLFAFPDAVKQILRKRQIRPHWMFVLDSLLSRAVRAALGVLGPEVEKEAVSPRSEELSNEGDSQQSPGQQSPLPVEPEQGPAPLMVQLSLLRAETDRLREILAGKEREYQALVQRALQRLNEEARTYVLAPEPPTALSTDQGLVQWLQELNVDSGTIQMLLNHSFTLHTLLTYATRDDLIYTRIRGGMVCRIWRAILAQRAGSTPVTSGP
Sequence of LIM domain kinase 2 (Homo sapiens) (P53671 whole entry, looked up, the tested form may be a part): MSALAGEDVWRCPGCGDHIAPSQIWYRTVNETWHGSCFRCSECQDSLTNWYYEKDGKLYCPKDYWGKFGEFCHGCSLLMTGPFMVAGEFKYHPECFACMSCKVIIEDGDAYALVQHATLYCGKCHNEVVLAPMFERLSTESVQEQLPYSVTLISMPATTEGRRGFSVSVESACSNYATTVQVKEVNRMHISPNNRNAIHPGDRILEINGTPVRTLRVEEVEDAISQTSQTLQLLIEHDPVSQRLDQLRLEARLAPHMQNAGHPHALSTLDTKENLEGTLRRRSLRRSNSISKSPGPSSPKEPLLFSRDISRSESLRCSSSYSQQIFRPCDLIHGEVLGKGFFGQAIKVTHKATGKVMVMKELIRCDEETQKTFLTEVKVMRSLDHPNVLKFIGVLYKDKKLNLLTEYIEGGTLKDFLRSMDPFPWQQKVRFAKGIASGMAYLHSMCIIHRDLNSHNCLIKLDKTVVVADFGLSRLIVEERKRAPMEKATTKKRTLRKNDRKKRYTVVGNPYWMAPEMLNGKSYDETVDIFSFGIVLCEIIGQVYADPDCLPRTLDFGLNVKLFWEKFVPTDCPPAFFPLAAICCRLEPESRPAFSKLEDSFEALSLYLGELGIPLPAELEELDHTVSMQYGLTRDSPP
Sequence of Tyrosine-protein kinase Mer (Homo sapiens) (Q12866 whole entry, the tested form may be a part): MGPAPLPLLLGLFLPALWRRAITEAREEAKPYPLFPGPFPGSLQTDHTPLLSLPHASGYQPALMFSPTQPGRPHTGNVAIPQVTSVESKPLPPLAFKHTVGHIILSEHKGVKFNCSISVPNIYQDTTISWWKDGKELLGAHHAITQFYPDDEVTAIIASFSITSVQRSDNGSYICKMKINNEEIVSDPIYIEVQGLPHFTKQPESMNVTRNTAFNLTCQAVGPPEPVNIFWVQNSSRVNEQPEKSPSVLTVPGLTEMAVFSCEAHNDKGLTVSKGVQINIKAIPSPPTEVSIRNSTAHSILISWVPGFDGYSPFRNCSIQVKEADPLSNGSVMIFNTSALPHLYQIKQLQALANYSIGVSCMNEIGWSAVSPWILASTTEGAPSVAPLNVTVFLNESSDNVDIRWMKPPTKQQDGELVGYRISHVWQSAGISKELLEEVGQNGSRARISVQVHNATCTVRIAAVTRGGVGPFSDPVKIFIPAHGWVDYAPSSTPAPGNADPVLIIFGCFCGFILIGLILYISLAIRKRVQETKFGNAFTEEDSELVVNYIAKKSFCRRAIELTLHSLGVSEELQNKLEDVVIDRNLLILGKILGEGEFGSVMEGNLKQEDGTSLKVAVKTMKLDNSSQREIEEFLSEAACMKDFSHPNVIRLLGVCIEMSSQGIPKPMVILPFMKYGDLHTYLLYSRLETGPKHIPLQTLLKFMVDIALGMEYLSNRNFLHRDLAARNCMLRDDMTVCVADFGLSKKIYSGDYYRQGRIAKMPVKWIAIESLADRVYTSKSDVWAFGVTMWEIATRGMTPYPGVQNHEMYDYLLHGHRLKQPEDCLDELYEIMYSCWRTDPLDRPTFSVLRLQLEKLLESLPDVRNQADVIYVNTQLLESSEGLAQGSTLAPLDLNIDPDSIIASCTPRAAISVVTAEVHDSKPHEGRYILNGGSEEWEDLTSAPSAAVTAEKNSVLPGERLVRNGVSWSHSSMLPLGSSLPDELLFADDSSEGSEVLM
Sequence of Mitogen-activated protein kinase 15 (Homo sapiens) (Q8TD08 whole entry, the tested form may be a part): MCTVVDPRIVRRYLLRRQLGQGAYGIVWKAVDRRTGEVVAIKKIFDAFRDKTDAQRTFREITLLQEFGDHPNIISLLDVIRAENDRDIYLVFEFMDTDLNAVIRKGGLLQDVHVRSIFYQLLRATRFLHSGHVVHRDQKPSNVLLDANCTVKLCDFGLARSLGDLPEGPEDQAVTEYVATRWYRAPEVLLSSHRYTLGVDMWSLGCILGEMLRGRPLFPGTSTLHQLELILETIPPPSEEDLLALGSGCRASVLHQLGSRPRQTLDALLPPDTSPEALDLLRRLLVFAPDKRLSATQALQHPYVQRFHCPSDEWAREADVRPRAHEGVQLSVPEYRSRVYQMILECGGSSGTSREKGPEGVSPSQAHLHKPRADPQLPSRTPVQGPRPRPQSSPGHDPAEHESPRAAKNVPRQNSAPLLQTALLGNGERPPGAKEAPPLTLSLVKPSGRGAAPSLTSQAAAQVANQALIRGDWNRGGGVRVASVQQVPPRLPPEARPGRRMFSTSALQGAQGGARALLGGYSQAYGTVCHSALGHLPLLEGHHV
Sequence of Myosin light chain kinase family member 4 (Homo sapiens) (Q86YV6 whole entry, the tested form may be a part): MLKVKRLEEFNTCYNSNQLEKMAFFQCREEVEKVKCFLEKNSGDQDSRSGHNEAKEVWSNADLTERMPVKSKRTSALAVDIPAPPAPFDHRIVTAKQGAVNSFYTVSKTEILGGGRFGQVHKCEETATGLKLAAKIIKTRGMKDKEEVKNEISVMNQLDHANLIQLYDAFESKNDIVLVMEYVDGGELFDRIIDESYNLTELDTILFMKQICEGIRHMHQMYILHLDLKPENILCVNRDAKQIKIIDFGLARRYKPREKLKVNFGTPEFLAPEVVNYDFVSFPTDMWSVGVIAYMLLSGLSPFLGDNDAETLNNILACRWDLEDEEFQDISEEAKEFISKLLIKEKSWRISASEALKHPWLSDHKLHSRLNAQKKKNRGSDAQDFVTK
Sequence of Dual specificity tyrosine-phosphorylation-regulated kinase 2 (Homo sapiens) (Q92630 whole entry, the tested form may be a part): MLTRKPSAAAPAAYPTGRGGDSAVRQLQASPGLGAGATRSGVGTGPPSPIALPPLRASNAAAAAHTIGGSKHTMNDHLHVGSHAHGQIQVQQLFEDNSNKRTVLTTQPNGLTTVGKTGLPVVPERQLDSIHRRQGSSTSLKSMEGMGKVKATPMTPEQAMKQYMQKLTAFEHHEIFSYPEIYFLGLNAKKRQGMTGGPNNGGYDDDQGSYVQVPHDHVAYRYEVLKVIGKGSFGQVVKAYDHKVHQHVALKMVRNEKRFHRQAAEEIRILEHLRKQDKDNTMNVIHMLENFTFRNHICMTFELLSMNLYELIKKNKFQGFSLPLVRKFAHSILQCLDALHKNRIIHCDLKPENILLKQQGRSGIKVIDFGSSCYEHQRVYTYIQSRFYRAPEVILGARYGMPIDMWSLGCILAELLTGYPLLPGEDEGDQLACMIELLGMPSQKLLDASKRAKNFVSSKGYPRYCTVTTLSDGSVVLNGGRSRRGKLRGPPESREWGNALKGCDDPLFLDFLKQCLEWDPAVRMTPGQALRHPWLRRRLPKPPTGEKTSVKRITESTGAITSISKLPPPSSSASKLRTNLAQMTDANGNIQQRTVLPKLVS
Sequence of Cyclin-dependent kinase 8 (Homo sapiens) (P49336 whole entry, the tested form may be a part): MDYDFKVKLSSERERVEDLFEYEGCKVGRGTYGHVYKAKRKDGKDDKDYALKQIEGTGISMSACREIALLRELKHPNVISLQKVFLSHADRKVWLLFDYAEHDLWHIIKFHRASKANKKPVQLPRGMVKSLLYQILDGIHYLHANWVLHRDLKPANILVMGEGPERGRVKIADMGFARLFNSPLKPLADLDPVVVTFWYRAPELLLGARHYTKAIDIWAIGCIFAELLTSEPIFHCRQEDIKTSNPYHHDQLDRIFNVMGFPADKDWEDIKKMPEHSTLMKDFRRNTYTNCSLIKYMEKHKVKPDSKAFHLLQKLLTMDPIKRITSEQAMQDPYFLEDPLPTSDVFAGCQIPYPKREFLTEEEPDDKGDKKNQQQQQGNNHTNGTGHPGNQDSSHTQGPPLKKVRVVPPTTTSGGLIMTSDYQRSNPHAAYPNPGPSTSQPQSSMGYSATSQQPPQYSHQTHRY

Structure (SMILES): Cc1ccc(NC(=O)c2ccc(CN(CCN(C)C)C(=O)c3cccnc3)cc2)cc1Nc1nccc(-c2cccnc2)n1
- Activity [1]: 100%
- Activity [2]: 82%
- Activity [3]: 100%
- Activity [4]: 100%
- Activity [5]: 100%
- Activity [6]: 97%
- Activity [7]: 100%
- Activity [8]: 71%
- Activity [9]: 91%
- Activity [10]: 76%
- Activity [11]: 82%
- Activity [12]: 85%
- Activity [13]: 89%
- Activity [14]: 95%
- Activity [15]: 87%
- Activity [16]: 90%
- Activity [17]: 90%
- Activity [18]: 83%
- Activity [19]: 0.7%
- Activity [20]: 100%
- Activity [21]: 90%
